These results are taken from paper PMC3563353 (Bioconjugate chemistry, 2012).

Entries after “also recorded” stand apart in the source; their conditions may differ.

One assay relates to MC4R. The settings on record: cell lines engineered to overexpress MC4R; cited from earlier work.
The test system of a further assay is MC5R. The settings on record: cell lines engineered to overexpress MC5R; cited from earlier work.
For assay [1], the system named is A375/MC1R and A375 xenograft tumors. Nature of the assay: In vivo fluorescence imaging of bilateral A375 / A375/MC1R xenograft tumors. More on the design: species or system nu/nu mice. The settings on record: p<0.05.
The subject of the next assay is B16F10 xenograft tumors. The format is in vivo, nu/nu mice. The settings on record: 3 nmol/kg i.v., melanotic B16F10 xenograft.
The subject of another assay is B16F10 cells. Nature of the assay: In vitro MC1R probe uptake study by fluorescence microscopy, B16F10 cells. The format is cell-based, mouse. The essentials: (§1)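 Cy5-conjugated MC1R ligand probe at 15 nM in medium, on live cells (1 × 10^4/well) grown 16 h on glass coverslips. Cells: A375/MC1R (stable hMC1R transfectant, 300 μg/ml G418) or melanotic B16F10-Luc; DMEM, 10% FBS, 37°C, 5% CO2. Imaged by fluorescence microscopy from 40 s to 15 min. For blocking, 10 min pre-incubation with 2 μM NDP-α-MSH.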

The test system of another assay is A375/MC1R cells. The experiment in a line: In vitro MC1R probe uptake study by fluorescence microscopy, A375/MC1R cells. The format is cell-based, human. The settings on record: 10 minute pre-incubation with 2 μM NDP-α-MSH before probe. Put shortly: as §1

Turning to “4-phenylbutyryl-His-DPhe-Arg-Trp-Gly-Lys”, the “affinity for MC4R (in words)” value with MC4R was “high nanomolar”. The “affinity for MC5R (in words)” value in the assay with MC5R was “high nanomolar”.
For the compound `CC1(C)C(=CC=C2CCCC(C=CC3=[N+](CCCCS(=O)(=O)O)c4ccc(S(=O)(=O)[O-])cc4C3(C)C)=C2Oc2ccc(S(=O)(=O)O)cc2)N(CCCCCC(=O)NCCN2C(=O)CC(SCCC(=O)NCCCC[C@H](NC(=O)CNC(=O)[C@H](Cc3c[nH]c4ccccc34)NC(=O)[C@H](CCCNC(=N)N)NC(=O)[C@@H](Cc3ccccc3)NC(=O)[C@H](Cc3c[nH]cn3)NC(=O)CCCc3ccccc3)C(N)=O)C2=O)c2ccc(S(=O)(=O)O)cc21` (stereo partly drawn) [MC1RL-800, 4-phenylbutyryl-His-DPhe-Arg-Trp-Gly-Lys(Mpr-IRDye800CW)-NH2], in assay [1], the “tumor uptake with co-injection of excess NDP-α-MSH peptide (in words)” value is “significantly blocked”. Also, the “fluorescence detection in B16F10 tumors with the Optix MX3 imaging system” value in the assay with B16F10 xenograft tumors was “not detectable”.
Take `CCN1C(=CC=CC=CC2=[N+](CCCCCC(=O)NCCN3C(=O)CC(SCCC(=O)NCCCC[C@H](NC(=O)CNC(=O)[C@H](Cc4c[nH]c5ccccc45)NC(=O)[C@H](CCCNC(=N)N)NC(=O)[C@@H](Cc4ccccc4)NC(=O)[C@H](Cc4c[nH]cn4)NC(=O)CCCc4ccccc4)C(N)=O)C3=O)c3ccc(S(=O)(=O)O)cc3C2(C)C)C(C)(C)c2cc(S(=O)(=O)[O-])ccc21` (stereo partly shown) [MC1RL-Cy5]: in the assay with B16F10 cells (B16F10 cells pre-incubated with unlabeled NDP-α-MSH before probe), the “probe uptake by B16F10 cells after blocking with NDP-α-MSH” value is reported as “blocking of probe-uptake was also observed; also recorded: completely blocked”. In the assay with B16F10 cells (melanotic B16F10 cells with endogenous MC1R, 15 nM probe, 5 min time-point), the “probe uptake by B16F10 cells” value is on record as “Probe uptake was also observed; also recorded: internalization of probe into the cells”. The “binding and uptake of probe after blocking with NDP-α-MSH” value in the assay with A375/MC1R cells was “No binding or uptake; also recorded: completely blocked”.
